Hits are enriched below; roughly 3.5% of the tested compounds scored in any of these assays.
MrgX1 allo act: positive allosteric modulators of MrgX1, primary screen, HEK293 cells, Fluo-4 calcium flux | FDSS; stronger effect = higher value | Mas-related G-protein coupled receptor member X1 (Homo sapiens), Q96LB2 | B-score at 10 µM | hit rate 0.63% among 310,000;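 active = plate-corrected calcium response at least 3 library SD above typical, normal starting fluorescence, not activating the receptor alone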;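 also: compound read alongside a low EC10 to EC30 dose of BAM8-22 agonist; peak minus trough fluorescence over baseline measured at the second addition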
Target sequence (Q96LB2 whole entry, looked up): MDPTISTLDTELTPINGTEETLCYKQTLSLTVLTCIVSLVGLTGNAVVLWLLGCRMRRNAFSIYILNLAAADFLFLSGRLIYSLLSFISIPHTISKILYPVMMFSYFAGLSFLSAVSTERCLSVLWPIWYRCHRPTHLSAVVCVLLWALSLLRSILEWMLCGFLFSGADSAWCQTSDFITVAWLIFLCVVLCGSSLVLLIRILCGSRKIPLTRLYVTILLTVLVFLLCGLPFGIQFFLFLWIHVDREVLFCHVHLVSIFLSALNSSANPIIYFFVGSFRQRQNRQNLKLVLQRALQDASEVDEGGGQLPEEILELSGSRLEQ
RGS4 act: RGS4 potentiators or activators, primary screen, cell-based, HEK293 M3R inducible RGS4, calcium flux. B-score at 10 µM. carbachol calcium flux Fluo4; stronger effect = lower value. hit rate 0.92% among 310,000;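 active = B-score of the integrated calcium signal more than 4 SD below the library mean, with starting fluorescence not abnormally high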;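 also: negative B-score means reduced calcium response which marks RGS4 activation or potentiation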
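Assay system: HEK293 FlpIn-TREx cells, stable M3R, doxycycline-inducible RGS4 / Probe or stimulus: carbachol, ECmax concentration / Times: overnight RGS4 induction, 30 min dye load 37 °C, 20 min compound RT / Signal: kinetic calcium fluorescence imaging with Fluo4-AM dye, 2 µM / Measure: Agonist-evoked peak-minus-minimum fluorescence over baseline, integrated ratio, B score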
MrgX1 antagonist: antagonists of human MrgX1 receptor, primary screen, HEK293 cells, Fluo-4 calcium flux; Mas-related G-protein coupled receptor member X1 (Homo sapiens), Q96LB2; BAM8-22 antagonism; stronger effect = lower value; B-score at 10 µM; hit rate 1.3% among 310,000;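 active = calcium-response B-score plate-corrected more than 3 library SD below zero, starting fluorescence within 5 deviations, no agonist response on first addition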;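 also: peak minus trough fluorescence over baseline after final BAM8-22 challenge near maximal dose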
MrgX1 ag: agonists of human MrgX1 receptor, primary screen, HEK293 cells, Fluo-4 calcium flux | Fluo-4 calcium fluorescence, agonist mode; stronger effect = higher value | B-score at 10 µM | hit rate 0.44% among 310,000 | AID 588627, 2011;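 active = calcium response B-score plate-corrected fluorescence ratio at least 3 library SD, with starting fluorescence B-score inside 5 SD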
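System – MrgX1-expressing HEK293 cells · Incubation – cells plated overnight, dye loaded 0.5 h 37 °C, 0.5 h room temperature · Technique – kinetic Fluo-4 NW fluorescence of intracellular calcium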
RGS4 block: RGS4 inhibitors, primary screen, cell-based, HEK293 M3R inducible RGS4, calcium flux; hit rate 0.45% among 310,000; B-score at 10 µM; Fluo-4 calcium flux; stronger effect = higher value; triggered by carbachol at its EC20;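 active = B-score, a plate-corrected calcium signal, over three deviations above library mean, with baseline fluorescence within five deviations of library mean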;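 also: RGS4 expression induced by doxycycline in cells with stable M3 receptor; B-score is computed from the integrated fluorescence ratio over baseline after carbachol; higher B-score means a larger calcium signal and so more RGS4 inhibition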
Target sequence (P49798 whole entry, looked up): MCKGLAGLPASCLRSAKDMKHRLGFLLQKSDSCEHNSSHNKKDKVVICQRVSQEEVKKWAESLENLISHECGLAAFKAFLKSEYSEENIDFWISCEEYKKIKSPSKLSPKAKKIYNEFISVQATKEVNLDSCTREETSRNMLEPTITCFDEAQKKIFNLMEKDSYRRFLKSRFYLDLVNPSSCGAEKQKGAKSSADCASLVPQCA
Numbers without * were called inactive; i = inactive.

SMILES	MrgX1 allo act	RGS4 act	MrgX1 antagonist	MrgX1 ag	RGS4 block
COC(=O)Cc1ccc(NC(=S)N2CCCCC2C)cc1 (configuration not stated)	i	i	i	i	i
Cn1c(=O)c2c(nc(CN3CCN(C(=O)c4ccco4)CC3)n2CC(=O)C(C)(C)C)n(C)c1=O	i	i	i	i	i
O=P(CCCCCCCCCP(=O)(c1ccccc1)c1ccccc1)(c1ccccc1)c1ccccc1	i	-7.04*	i	i	i
COc1ccc(-c2noc(N3CCCC(C(=O)Nc4ccccc4F)C3)n2)cc1 (configuration not stated)	i	i	i	i	i
NNC(=O)c1[nH]c2ccc([N+](=O)[O-])cc2c1-c1ccccc1	i	i	i	i	i
CC(C)O/C(=N\S(=O)(=O)c1ccc(Cl)cc1)c1ccccc1	i	-7.11*	i	i	i
S=C(NNc1ccnc2cc(Cl)ccc12)Nc1ccccc1Cl	6.67*	i	i	i	i
O=C(O)CSc1c2c(nc3cc(C(=O)Nc4cccc(C(F)(F)F)c4)ccc13)CCC2	i	i	i	i	i
Cc1ccc2nc(SC(C)C(=O)NCc3ccc4c(c3)OCO4)[nH]c2c1 (configuration not stated)	i	i	i	i	i
CN(C)c1ccc2nc3c(=O)[nH]c(=O)nc-3n(CC(O)C(O)C(O)CO)c2c1 (configuration not stated)	i	-7.94*	i	i	i
CCOc1cc(/C=N/NC(=O)c2cc(-c3cccc(OC)c3)nc3ccccc23)ccc1O	i	i	i	i	i
CN(Cc1cccs1)C(=O)C1CC(=O)N(Cc2ccccc2)C1 (configuration not stated)	i	i	i	i	i
COc1ccc(NS(=O)(=O)c2c(C)cc(C)cc2C)cc1	i	i	i	i	i
CCOc1ccc(CN(C)C(=O)CNC(=O)C2CCCCC2)cc1OC	i	i	i	i	i
O=[N+]([O-])c1cc(C(F)(F)F)ccc1NCCOc1ccccc1	9.06*	i	i	i	i
O=C(c1ccc2c(=O)n3c(nc2c1)CCCCC3)N1CCN(c2ccccc2)CC1	i	i	i	i	i
O=c1[nH]c(C2CCCN(S(=O)(=O)Cc3ccccc3)C2)nc2c1nnn2Cc1cccc(Cl)c1 (configuration not stated)	i	i	i	i	i
CC1CC(CC(C)C(=O)NC(=S)Nc2ccc(S(N)(=O)=O)cc2)C(=O)O1 (configuration not stated)	i	i	-6.52*	i	i
Cc1ccc(-c2[nH]c3ccccc3c2SCCN)cc1	i	i	i	i	i
COc1ccc(S(=O)(=O)N2CCC3(CC2)OCCN3S(=O)(=O)c2ccccc2)cc1OC	i	i	i	i	i
CN(CCCC(=O)Nc1ccc(Br)cc1F)S(=O)(=O)c1ccccc1	i	i	i	i	i
Cc1[nH]c2ccccc2c1/C=N/Nc1ccc([N+](=O)[O-])cc1	i	i	-4.88*	i	i
COc1ccc(/C(=C/c2ccc(OC(F)F)c(OC)c2)C(=O)O)cc1OC	i	i	-5.76*	i	i
N#C/C(=C\c1ccccc1)C(=O)Nc1nncs1	8.03*	i	i	i	i
Cc1cc(NC(=O)CSc2nncn2N)no1	i	i	i	i	i
SMILES	MrgX1 allo act	RGS4 act	MrgX1 antagonist	MrgX1 ag	RGS4 block
CCSc1ccccc1-c1nc(-c2ccncc2)no1	i	i	i	i	i
Cc1nnc2sc(SCc3ccc(Cl)cc3)nn2c1=O	i	i	-6.62*	i	i
N#CC(c1ccc(Cl)cc1)c1ccc2c(C(F)(F)F)cc(C(F)(F)F)nc2n1 (configuration not stated)	i	-8.07*	i	i	i
Cc1cc(C(F)(F)F)c(C#N)c(Sc2ccccc2)n1	9.59*	i	i	i	i
O=C(N/N=C/c1cccc(C(F)(F)F)c1)c1cc2c(s1)-c1ccccc1CC2	i	i	-7.79*	i	i
O=C(O)C1Oc2cc3ccccc3cc2O1	i	i	i	i	i
COc1ccc(SCC(=O)c2cc(C)c(OC(=S)N(C)C)c(C)c2)cc1	i	-7.01*	i	i	i
CCn1nc(NC(=O)C(C)C)c2cc3cccc(C)c3nc21	i	i	i	i	i
CN=c1scc(C)n1/N=C/c1ccc(O)c(O)c1O	i	i	i	i	i
CC1=CC2=NC(=O)/C(=C/c3coc4ccc(Cl)cc4c3=O)C(=N)N2O1	i	-7.12*	i	i	i
Cc1nc(C)c(-c2nnc(-c3ccc(C(C)(C)C)cc3)o2)cc1C(=O)NN	i	i	-6.01*	i	i
CCOc1cccc2sc(N(CCCN(C)C)C(=O)c3ccc(S(=O)(=O)N(CC)Cc4ccccc4)cc3)nc12	i	-7.66*	i	i	i
Nc1nc(-c2ccccc2)c(-c2ccc([N+](=O)[O-])cc2)s1	i	i	-5.1*	i	i
CCOc1ccc(C(=O)Nc2cc(S(=O)(=O)Nc3ccccc3Cl)ccc2N2CCOCC2)cc1	i	i	i	i	i
COc1ccc(C(=O)NC2CCN(CC(=O)NCc3ccccc3)CC2)cc1	i	i	i	i	i
Cc1cc(C)c(S(=O)(=O)ON2C(=O)c3ccccc3C2=O)cc1C	i	i	i	i	i
CC(NC(=O)c1sc2cc([N+](=O)[O-])ccc2c1Cl)C(C)(C)C (configuration not stated)	6.88*	i	i	i	i
COc1cc(C(=O)N/N=C(\C)c2ccc(NC(=O)Cc3ccccc3)cc2)ccc1O	i	i	i	i	i
COc1ccc(C2=NOC(Cn3nc(C(=O)NCc4ccco4)cc3-c3ccccc3)C2)cc1 (configuration not stated)	i	i	i	i	i
